Bioassay records from PubChem.
OX1R antag-1 = OX1R (HCRTR1) antagonists, primary screen, fluorescence, CHO/OX1R cells, Fluo-8 calcium, orexin A | Orexin/Hypocretin receptor type 1 (Homo sapiens), O43613 | Fluo-8 calcium fluorescence | inhibition, % at 5 µM | actives 0.43% (n = 330,000) | AID 434989, 2010;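 active means inhibition above its plate's threshold, mean inhibition of all tested compounds on the plate plus 3 SD, cut at about 37% in these data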
Target sequence (O43613 whole entry, looked up): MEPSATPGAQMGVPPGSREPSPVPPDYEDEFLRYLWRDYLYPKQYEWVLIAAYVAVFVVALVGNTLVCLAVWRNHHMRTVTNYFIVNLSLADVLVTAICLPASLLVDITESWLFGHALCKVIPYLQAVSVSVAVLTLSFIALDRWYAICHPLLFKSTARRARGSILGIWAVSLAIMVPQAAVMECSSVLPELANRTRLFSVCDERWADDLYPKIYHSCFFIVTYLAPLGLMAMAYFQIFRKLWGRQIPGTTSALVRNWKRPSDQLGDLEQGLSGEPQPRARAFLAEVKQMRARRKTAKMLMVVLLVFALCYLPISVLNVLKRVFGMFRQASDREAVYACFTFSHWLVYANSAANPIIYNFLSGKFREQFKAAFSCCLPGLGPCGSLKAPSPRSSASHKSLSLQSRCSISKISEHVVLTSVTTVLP
TAAR1 agonist = human TAAR1 agonists, primary screen, Fluo-8 calcium fluorescence, CHO RD-HGA16 cells. Trace amine-associated receptor 1 (Homo sapiens), Q96RJ0. AID 624467, 2012. vehicle wells 0%, saturating PEA agonist 100%. actives 0.99% (n = 360,000). activation, % at 3 µM;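 active means activation above the mean activation of all test compounds in the run plus 3 SD, cut at about 38% in these data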
Target sequence (Q96RJ0 whole entry, looked up): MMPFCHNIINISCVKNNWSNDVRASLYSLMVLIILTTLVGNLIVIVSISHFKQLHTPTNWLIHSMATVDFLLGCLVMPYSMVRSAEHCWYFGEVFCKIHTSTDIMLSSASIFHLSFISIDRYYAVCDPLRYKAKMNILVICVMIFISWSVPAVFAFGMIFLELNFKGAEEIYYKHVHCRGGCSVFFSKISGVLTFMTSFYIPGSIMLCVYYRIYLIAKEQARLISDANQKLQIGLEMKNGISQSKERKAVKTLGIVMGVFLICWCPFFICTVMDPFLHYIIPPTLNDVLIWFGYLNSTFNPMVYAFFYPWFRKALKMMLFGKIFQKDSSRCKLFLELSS
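System: CHO RD-HGA16 cells carrying human TAAR1 plus Gα16; Incubation: 17-24 h seeding, 75 min 37 °C dye, 30 min RT; Measured by: Fluo-8 fluorescence, 5 s baseline then 140 s kinetic read; Control set: DMSO and PEA EC100; Replication: single well for each compound.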
OX1R antag-2 = antagonists of human orexin 1 receptor (OX1R). OX1R-expressing cells, FRET antagonist read-out. actives 1.8% (n = 330,000). inhibition, % at 6.6 µM. AID 485270, 2010; in the data active means inhibition mostly above about 38%, no sharp cut-off; inactive means mostly below about 40%
CHO parental Ca = ATP-evoked calcium signal inhibitors, parental CHO, primary screen, counter-screen for OX1R antagonist project, cell-based, fluorescence, Fluo-8 calcium dye; inhibition, % at 5.6 µM; actives 0.63% (n = 330,000); parental CHO-K1, ATP-induced calcium, Fluo-8 fluorescence;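 active means inhibition above that plate's mean sample inhibition plus 3 SD, cut at about 26% in these data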
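Test system: parental CHO cells; detection: calcium-sensitive Fluo-8 fluorescence; evaluation: percent inhibition of calcium signal; also added: ATP as calcium-mobilizing challenge; repeats: one well per compound; control set: ATP-challenged DMSO wells low, unchallenged DMSO wells high; compound: single nominal dose of 5.6 µM per compound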
TAAR1 antag = human TAAR1 antagonists, primary screen, Fluo-8 calcium fluorescence, CHO RD-HGA16 cells | Trace amine-associated receptor 1 (Homo sapiens), Q96RJ0 | antagonist | inhibition, % at 3 µM | actives 1.5% (n = 360,000) | AID 624466, 2012;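 active means inhibition above a per-plate cutoff, the mean inhibition of test compounds on that plate plus 3 SD, cut at about 49% in these data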
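Test system: CHO RD-HGA16 cells bearing hTAAR1 | Reagent: β-PEA, EC80 | Compound dosing: 3 µM, single point | Schedule: Dye loading 75 min at 37 °C, then 30 min room temperature | Signal: Calcium fluorescence with Fluo-8 | Evaluation: Percent inhibition of PEA-evoked calcium signal, max/basal emission ratio | Control set: DMSO-only wells and EC80 β-PEA-stimulated wells | Repeats: Singlicate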
Large screens that a line does not name were inactive. Sampled rows, rich in hits. Any-hit rate of the full collection: about 3.9%.

O=C(Nc1cccc(S(=O)(=O)N2CCOCC2)c1)c1ccc2c(=O)n3c(nc2c1)CCCCC3	TAAR1 antag 51
COc1ccc(OC)c(NC(=O)c2ccc(-c3cccs3)cc2)c1	OX1R antag-2 55
CC1CN(C2CCCCC2)C(=O)NC1=O (centres undefined)	none (no result: OX1R antag-1, OX1R antag-2, CHO parental Ca)
O=C(CSc1n[nH]c(=O)[nH]c1=O)c1cccc([N+](=O)[O-])c1	OX1R antag-2 48
CSCCC(NS(=O)(=O)c1ccc2c(c1)OCCO2)C(=O)NCCc1ccccn1 (centres undefined)	none
O=C1c2ccccc2-c2cccnc21	OX1R antag-2 46.6
CCCN(CC(=O)Nc1ccccc1C)C(=O)c1cccc(S(=O)(=O)N2CCc3ccccc3C2)c1	TAAR1 antag 59.2
O=C(CNCc1ccc(Cl)cc1)Nc1cc(S(=O)(=O)N2CCCC2)ccc1Cl	none (no result: OX1R antag-1, OX1R antag-2, CHO parental Ca)
COCCNC(=O)c1ccc2c(c1)C(=O)c1ccccc1-2	OX1R antag-2 37
CCOC(=O)C1CCCN(c2cc(C)nc3cc(-c4ccc(Cl)cc4)nn23)C1 (centres undefined)	none
COC(=O)[C@H]1[C@@H](O)[C@@]2(O)c3c(OC)cc(OC)cc3O[C@@]2(c2ccc(OC)cc2)[C@@H]1c1ccc(F)cc1	none (no result: OX1R antag-1, OX1R antag-2, CHO parental Ca)
COc1cc2sc3cc(NCC[C@@H]4CCCN4C)ccc3c(=O)c2cc1OC	none
O=C(COC(=O)c1c(F)cccc1F)Nc1cccc(S(=O)(=O)N2CCCCC2)c1	TAAR1 antag 50 (no result: OX1R antag-1, OX1R antag-2, CHO parental Ca)
Cc1cccc(OCc2nnc(SCC(=O)N(C(C)C)C(C)C)n2Cc2ccco2)c1C	OX1R antag-2 35.8
CC(C)Cn1c(N)c(C(=O)COC(=O)CC23CC4CC(CC(C4)C2)C3)c(=O)n(C)c1=O	OX1R antag-1 71, CHO parental Ca 61
CCOC(=O)c1nn(-c2ccccc2)c(C#N)c1N	none
Cc1ccc(C)n1-n1cnc2sc(-c3ccccc3)cc2c1=O	none
CC(C)(C)c1ccc(S(=O)(=O)NC(=O)C2(C)CCN2C(=O)C2CC2)cc1 (centres undefined)	none (no result: OX1R antag-1, OX1R antag-2, CHO parental Ca)
O=C(Cn1cnc2ccccc2c1=O)Nc1ccc2c(c1)OCCO2	none
COc1cc(OC)cc(C2=Cc3ccccc3C(CC(=O)c3ccco3)N2c2ccc(-c3cncnc3)cc2)c1 (centres undefined)	none (no result: OX1R antag-1, OX1R antag-2, CHO parental Ca)
Cc1ccc(CNc2ccc([N+](=O)[O-])cc2C(N)=O)cc1	none
CN(C)C(=O)C[C@H]1C[C@@H]2c3cc(NC(=O)NC4CCCC4)ccc3O[C@@H]2[C@@H](CO)O1	none (no result: OX1R antag-1, OX1R antag-2, CHO parental Ca)
CCCCn1nnnc1C(c1ccccc1OC(F)(F)F)N1CCN(C/C=C/c2ccccc2)CC1 (centres undefined)	none (no result: OX1R antag-1, OX1R antag-2, CHO parental Ca)
O=C(Nc1ccccc1-c1ccccc1)c1ccc(Cl)c([N+](=O)[O-])c1	none
COc1cc(NC(=O)[C@@H]2CCCN2S(=O)(=O)c2cccc3cccnc23)cc(OC)c1OC	none
COc1ccc(-n2c(SCC(=O)Nc3ccccc3)nnc2-c2ccc(NS(=O)(=O)c3ccc(C)cc3)cc2)cc1	TAAR1 antag 52.5
COc1ccc2cc3cc(C(=O)NCCN4CCc5ccccc5C4)oc3nc2c1	OX1R antag-2 42 (no result: TAAR1 agonist, TAAR1 antag)
O=C(COC(=O)c1ccc([N+](=O)[O-])o1)c1ccccc1	none
Cc1cccn2cc(-c3cc4ccccc4oc3=O)nc12	none
O=C(O)c1cccc(NC(=O)c2cccc(S(=O)(=O)N3CCc4ccccc43)c2)c1	none
O=C(O)CCC(=O)NCCc1cccc(Cl)c1	TAAR1 agonist 38
O=C(Nc1ccccc1Cl)C1CCCN(S(=O)(=O)c2cccc3cccnc23)C1 (centres undefined)	none
COc1ccc(NC(=O)[C@@H]2CC=C[C@@H]3CCN(Cc4ccccc4)C(=O)[C@@H]32)cc1	none
Cc1cccc(NS(=O)(=O)c2nnc(NC(=O)CC(C)C)s2)c1	none
CNc1ccccc1C(C)(C)c1cc(-c2cccc(Br)c2)no1	CHO parental Ca 45.2
Cc1cc(S(=O)(=O)c2ccc(Cl)cc2)nc(S(=O)(=O)c2ccc(Cl)cc2)c1C#N	TAAR1 antag 68 (no result: OX1R antag-1, OX1R antag-2, CHO parental Ca)
CCCCCCCCCCCCCCCCn1cc[n+](C)c1	OX1R antag-1 85, CHO parental Ca 71
Nc1n[nH]c(-c2ccc([N+](=O)[O-])cc2[N+](=O)[O-])n1	OX1R antag-2 67
COc1ccc(-c2cc(=Nc3c(C)n(C)n(-c4ccccc4)c3=O)c3ccccc3o2)cc1	OX1R antag-2 54.9
CC[C@@]1(O)C(=O)OCc2c1cc1n(c2=O)Cc2cc3c(N)cccc3nc2-1	none
COc1cc(NC(=O)c2ccc(S(=O)(=O)N(C)c3ccccc3)cc2)cc(OC)c1	TAAR1 antag 51
O=C(Nc1ccc(O)c2c(=O)cc(-c3ccccc3Cl)oc12)c1ccc(Cl)cc1Cl	none
COc1ccc(CN(CCC(c2ccc(F)cc2)C2CCOC(C)(C)C2)C(=O)c2ccco2)cc1 (centres undefined)	TAAR1 antag 63.8
Cc1nc(NC(=O)c2oc3ccccc3c2C)sc1C(=O)N(C)C	OX1R antag-2 53.9
Cc1ccc(C)c(C(=O)OCC(=O)Nc2cccc(S(=O)(=O)N3CCCCC3)c2)c1	OX1R antag-1 54
FC(F)Oc1ccc(NC(=S)NCc2ccccc2)cc1	none
CC(C)(C)NC(=O)C1CCC(CNS(=O)(=O)c2cccc3nsnc23)CC1 (centres undefined)	TAAR1 agonist 41.8, TAAR1 antag 75.7
COc1ccc(CCN2Cc3c(N)cccc3C2=O)cc1OC	none
Cc1ccc(CN2C(=O)c3ccccc3C2c2nnnn2C(C)C)cc1 (centres undefined)	none (no result: OX1R antag-1, OX1R antag-2, CHO parental Ca)
CSc1ccccc1NC(=O)C(=O)c1c[nH]c2ccccc12	OX1R antag-2 48.0
CCCn1c2ccccc2c2nnc(SCCN3CCOCC3)nc21	none
Cc1ccc(C)c(NC(=O)c2nnn(Cc3ccccc3)c2N)c1	none
CC1Cc2ccccc2N1C(=O)CN(C)S(=O)(=O)c1cccc2cccnc12 (centres undefined)	OX1R antag-2 56.4
Cc1cccc(C(=O)NC(=S)NNC(=O)c2ccccc2Cl)c1	TAAR1 agonist 147.7, TAAR1 antag 107.1
COc1ccccc1NC(=O)c1ccc(S(=O)(=O)N(C)c2ccccc2)cc1	none
O=C(CSCC(=O)Nc1nc(-c2ccc3c(c2)OCO3)cs1)Nc1nccs1	TAAR1 antag 54
